# Measured values published in ChEMBL document CHEMBL1151470, “Pharmacokinetic interaction between fosamprenavir-ritonavir and rifabutin in healthy subjects” (Antimicrob Agents Chemother, 2008).
# Legend:
# Homo sapiens [1] = assay: Toxicity in human assessed as decrease in neutrophile count at 300 mg, po QD; type: organism-based; design: scale not given: the % may be the effect or the level left; details: in vivo
# Homo sapiens [2] = assay: Toxicity in human assessed as myalgia at 300 mg, po QD; type: organism-based; details: in vivo
# Homo sapiens [3] = assay: Toxicity in human assessed as pollakiurea at 300 mg, po QD; type: organism-based; details: in vivo
# Homo sapiens [4] = assay: Toxicity in human assessed as general disorder at 150 mg, […] with 700 mg fosamprenavir and 100 mg ritonavir po BID; type: organism-based; details: in vivo
# Homo sapiens [5] = assay: Toxicity in human assessed as gastrointestinal disorder at 300 mg, po QD; type: organism-based; details: in vivo
# Homo sapiens [6] = assay: Toxicity in human assessed as decrease in neutrophile count at 150 mg, […] with 700 mg fosamprenavir and 100 mg ritonavir po BID; type: organism-based; design: scale not given: the % may be the effect or the level left; details: in vivo
# [7] = AUC (0 to 48 hrs) in human at 150 mg, […] coadministered with 700 mg fosamprenavir and 100 mg ritonavir po BID; type: ADME, organism-based; design: time < 48 hr, dose 150 mg, route oral; details: plasma
# Procedure, shortened: (§1)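 Healthy volunteers received RFB 150 mg every other day with FPV-RTV 700/100 mg BID to steady state. Serial EDTA plasma was sampled on the last treatment day at predose and 0.5–24, 36 and 48 h, then stored at –20°C. AUC0-48 came from noncompartmental analysis (linear up/log-linear down trapezoidal) using actual elapsed sampling times.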
# Homo sapiens [8] = assay: AUC (0 to 48 hrs) in human assessed as dAc-RFB level at 300 mg, po QD; type: ADME, organism-based, Plasma; design: dose 300 mg, time < 48 hr, route oral; details: in vivo
# Procedure, shortened: (§2)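 Volunteers took RFB 300 mg QD alone to steady state. Serial EDTA plasma was sampled on the last treatment day at predose and 0.5–24 h, then stored at –20°C. AUC0-24 came from noncompartmental analysis (linear up/log-linear down trapezoidal) using actual times, and was doubled to estimate AUC0-48.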
# [9] = Cmax in human at 300 mg, po QD; details: in vivo
# Homo sapiens [10] = assay: Toxicity in human assessed as increase in neutrophile count at 150 mg, […] with 700 mg fosamprenavir and 100 mg ritonavir po BID; type: organism-based; details: in vivo
# Homo sapiens [11] = assay: Toxicity in human assessed as renal and urinary disorder at 300 mg, po QD; type: organism-based, Urine; details: in vivo
# Homo sapiens [12] = assay: Toxicity in human assessed as nervous system disorder at 300 mg, po QD; type: organism-based; details: in vivo
# Homo sapiens [13] = assay: Toxicity in human assessed as blood and lymphatic system disorder at 300 mg, po QD; type: organism-based; details: in vivo
# Homo sapiens [14] = assay: Toxicity in human assessed as headache at 300 mg, po QD; type: organism-based; details: in vivo
# Homo sapiens [15] = assay: Toxicity in human assessed as nausea at 300 mg, po QD; type: organism-based; details: in vivo
# Homo sapiens [16] = assay: Toxicity in human assessed as increase in ALT level at 150 mg, […] with 700 mg fosamprenavir and 100 mg ritonavir po BID; type: organism-based; details: in vivo
# Homo sapiens [17] = assay: Toxicity in human assessed as general disorder at 300 mg, po QD; type: organism-based; details: in vivo
# Homo sapiens [18] = assay: Toxicity in human assessed as pollakiurea at 150 mg, po QOD coadministered with 700 mg fosamprenavir and 100 mg ritonavir po BID; details: in vivo
# Homo sapiens [19] = assay: Toxicity in human assessed as psychiatric disorder at 300 mg, po QD; type: organism-based; details: in vivo
# Homo sapiens [20] = assay: Toxicity in human assessed as skin and subcutaneous tissue disorder at 300 mg, po QD; type: organism-based; details: in vivo
# Homo sapiens [21] = assay: Toxicity in human assessed as neutropenia at 150 mg, […] with 700 mg fosamprenavir and 100 mg ritonavir po BID; type: organism-based; details: in vivo
# Homo sapiens [22] = assay: Toxicity in human assessed as headache at 150 mg, […] with 700 mg fosamprenavir and 100 mg ritonavir po BID; type: organism-based; details: in vivo
# Homo sapiens [23] = assay: AUC (0 to 48 hrs) in human assessed as dAc-RFB level at 150 mg, […] coadministered with 700 mg fosamprenavir and 100 mg ritonavir po BID; type: ADME, organism-based, Plasma; design: dose 150 mg, time < 48 hr, route oral; details: in vivo; procedure, shortened: as §1
# Homo sapiens [24] = assay: Toxicity in human assessed as nausea at 150 mg, po QOD coadministered with 700 mg fosamprenavir and 100 mg ritonavir po BID; details: in vivo
# Homo sapiens [25] = assay: Toxicity in human assessed as rash generalized at 300 mg, po QD; type: organism-based; details: in vivo
# Homo sapiens [26] = assay: Toxicity in human assessed as musculoskeletal and connective tissue disorder at 300 mg, po QD; type: organism-based; details: in vivo
# Homo sapiens [27] = assay: Toxicity in human assessed as insomnia at 150 mg, […] with 700 mg fosamprenavir and 100 mg ritonavir po BID; type: organism-based; details: in vivo
# Homo sapiens [28] = assay: Toxicity in human assessed as fatigue at 300 mg, po QD; type: organism-based; details: in vivo
# Homo sapiens [29] = assay: Toxicity in human assessed as nervous system disorder at 150 mg, […] with 700 mg fosamprenavir and 100 mg ritonavir po BID; type: organism-based; details: in vivo
# Homo sapiens [30] = assay: Toxicity in human assessed as psychiatric disorder at 150 mg, […] with 700 mg fosamprenavir and 100 mg ritonavir po BID; type: organism-based; details: in vivo
# Homo sapiens [31] = assay: Toxicity in human assessed as rash generalized at 150 mg, […] with 700 mg fosamprenavir and 100 mg ritonavir po BID; type: organism-based; details: in vivo
# Homo sapiens [32] = assay: Toxicity in human assessed as increase in ALT level at 300 mg, po QD; type: organism-based; details: in vivo
# Homo sapiens [33] = assay: Toxicity in human assessed as pain at 150 mg, […] with 700 mg fosamprenavir and 100 mg ritonavir po BID; type: organism-based; details: in vivo
# Homo sapiens [34] = assay: Toxicity in human assessed as skin and subcutaneous tissue disorder at 150 mg, […] with 700 mg fosamprenavir and 100 mg ritonavir po BID; type: organism-based; details: in vivo
# Homo sapiens [35] = assay: Toxicity in human assessed as chills at 300 mg, po QD; type: organism-based; details: in vivo
# clinical = details: human, in vivo, po
# Homo sapiens [36] = assay: Toxicity in human assessed as chromaturia at 150 mg, po QOD coadministered with 700 mg fosamprenavir and 100 mg ritonavir po BID; details: in vivo
# Homo sapiens [37] = assay: Toxicity in human assessed as neutropenia at 300 mg, po QD; type: organism-based; details: in vivo
# Homo sapiens [38] = assay: Toxicity in human assessed as insomnia at 300 mg, po QD; type: organism-based; details: in vivo
# Homo sapiens [39] = assay: Toxicity in human assessed as musculoskeletal and connective tissue disorder at 150 mg, […] with 700 mg fosamprenavir and 100 mg ritonavir po BID; type: organism-based; details: in vivo
# Homo sapiens [40] = assay: Toxicity in human assessed as chills at 150 mg, […] with 700 mg fosamprenavir and 100 mg ritonavir po BID; type: organism-based; details: in vivo
# Homo sapiens [41] = assay: Toxicity in human assessed as fatigue at 150 mg, […] with 700 mg fosamprenavir and 100 mg ritonavir po BID; type: organism-based; details: in vivo
# Homo sapiens [42] = assay: Toxicity in human assessed as diarrhea disorder at 150 mg, po QOD coadministered with 700 mg fosamprenavir and 100 mg ritonavir po BID; details: in vivo
# Homo sapiens [43] = assay: Toxicity in human assessed as blood and lymphatic system disorder at 150 mg, […] with 700 mg fosamprenavir and 100 mg ritonavir po BID; type: organism-based; details: in vivo
# Homo sapiens [44] = assay: Toxicity in human assessed as renal and urinary disorder at 150 mg, […] with 700 mg fosamprenavir and 100 mg ritonavir po BID; type: organism-based, Urine; details: in vivo
# Homo sapiens [45] = assay: Toxicity in human assessed as pain at 300 mg, po QD; type: organism-based; details: in vivo
# Homo sapiens [46] = assay: Toxicity in human assessed as gastrointestinal disorder at 150 mg, po QOD coadministered with 700 mg fosamprenavir and 100 mg ritonavir po BID; details: in vivo
# Homo sapiens [47] = assay: Toxicity in human assessed as diarrhea at 300 mg, po QD; type: organism-based; details: in vivo
# Homo sapiens [48] = assay: Toxicity in human assessed as myalgia at 150 mg, po QOD coadministered with 700 mg fosamprenavir and 100 mg ritonavir po BID; details: in vivo
# [49] = AUC (0 to 48 hrs) in human at 300 mg, po QD; type: ADME, organism-based; design: time < 48 hr, dose 300 mg, route oral; details: plasma; procedure, shortened: as §2
# Homo sapiens [50] = assay: Toxicity in human assessed as thrombocytopenia at 150 mg, […] with 700 mg fosamprenavir and 100 mg ritonavir po BID; type: organism-based; details: in vivo
# Homo sapiens [51] = assay: Toxicity in human assessed as increase in neutrophile count at 300 mg, po QD; type: organism-based; details: in vivo
# Homo sapiens [52] = assay: Toxicity in human assessed as thrombocytopenia at 300 mg, po QD; type: organism-based; details: in vivo
# Homo sapiens [53] = assay: Toxicity in human assessed as chromaturia at 300 mg, po QD; type: organism-based; details: in vivo
smiles,measurement,setting,value
CO[C@H]1/C=C/O[C@@]2(C)Oc3c(C)c(O)c4c(c3C2=O)C2=NC3(CCN(CC(C)C)CC3)NC2=C(NC(=O)/C(C)=C\C=C\[C@H](C)[C@H](O)[C@@H](C)[C@@H](O)[C@@H](C)[C@H](OC(C)=O)[C@@H]1C)C4=O [RIFABUTIN],Activity,Homo sapiens [1],3%
same,Activity,Homo sapiens [2],0%
same,Activity,Homo sapiens [3],6%
same,Activity,Homo sapiens [4],7%
same,Activity,Homo sapiens [5],2%
same,Activity,Homo sapiens [6],3%
same,AUC at 48 h,[7],5810 ng·h/mL
same,AUC,Homo sapiens [8],411 ng·h/mL
same,Cmax,[9],313 ng/mL
same,Activity,Homo sapiens [10],3%
same,Activity,Homo sapiens [11],59%
same,Activity,Homo sapiens [12],35%
same,Activity,Homo sapiens [13],3%
same,Activity,Homo sapiens [14],35%
same,Activity,Homo sapiens [15],6%
same,Activity,Homo sapiens [16],5%
same,Activity,Homo sapiens [17],3%
same,Activity,Homo sapiens [18],12%
same,Activity,Homo sapiens [19],5%
same,Activity,Homo sapiens [20],0%
same,Activity,Homo sapiens [21],1%
same,Activity,Homo sapiens [22],45%
same,AUC,Homo sapiens [23],4600 ng·h/mL
same,Activity,Homo sapiens [24],9%
same,Activity,Homo sapiens [25],0%
same,Activity,Homo sapiens [26],2%
same,Activity,Homo sapiens [27],1%
same,Activity,Homo sapiens [28],0%
same,Activity,Homo sapiens [29],55%
same,Activity,Homo sapiens [30],2%
same,Activity,Homo sapiens [31],2%
same,Activity,Homo sapiens [32],0%
same,Activity,Homo sapiens [33],1%
same,Activity,Homo sapiens [34],6%
same,Activity,Homo sapiens [35],0%
same,Cmax,clinical,268 ng/mL
same,Activity,Homo sapiens [36],4%
same,Activity,Homo sapiens [37],2%
same,Activity,Homo sapiens [38],4%
same,Activity,Homo sapiens [39],5%
same,Activity,Homo sapiens [40],3%
same,Activity,Homo sapiens [41],4%
same,Activity,Homo sapiens [42],4%
same,Activity,Homo sapiens [43],3%
same,Activity,Homo sapiens [44],50%
same,Activity,Homo sapiens [45],2%
same,Activity,Homo sapiens [46],7%
same,Activity,Homo sapiens [47],0%
same,Activity,Homo sapiens [48],4%
same,AUC at 48 h,[49],6110 ng·h/mL
same,Activity,Homo sapiens [50],3%
same,Activity,Homo sapiens [51],0%
same,Activity,Homo sapiens [52],0%
same,Activity,Homo sapiens [53],0%
